Measured values reported in publication PMC11682233 (Scientific Reports, 2024).

Assays:
[1] = test system: NPC cells; test: Preliminary NPC cytotoxicity screening; type: cell-based; details: MTT, 48 h
Method in brief: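 3,000 NPC cells per well, plated 24 h, then given fresh medium with test compound at 0.1, 1, 10 or 100 µM for 48 h; cisplatin served as positive control. MTT at 0.5 mg/mL final in RPMI for 3 h at 37 °C. Formazan dissolved in DMSO, absorbance read at 540 nm. Run in triplicate; t-test, p < 0.05 significant.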

[2] = test system: SUNE5-8F; test: Clonogenic; type: cell-based
[3] = test system: SUNE6-10B; test: Clonogenic; type: cell-based
[4] = test system: phosphorylated LRP6; test: Western immunoblotting of Wnt signaling proteins in SUNE5-8F cells; type: cell-based; details: IC25 and IC50 doses, 48 h
Method in brief: (§1)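 Lysates spun at 12,000 × g, 10 min, 4 °C; Bradford assay. 10% SDS-PAGE, nitrocellulose transfer, 5% BSA block 1 h, primary antibody overnight at 4 °C, HRP secondary 1 h at room temperature, ECL detection. Band densities normalised to β-actin, expressed relative to untreated control.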

[5] = test system: non-phosphorylated β-catenin; test: as above; type: cell-based; details: IC25 and IC50 doses, 48 h
Method in brief: as §1

[6] = test system: non-phosphorylated β-catenin; test: Western immunoblotting of Wnt signaling proteins in SUNE6-10B cells; type: cell-based; details: IC50 dose, 48 h
Method in brief: as §1

[7] = target: T1, FZD10 recombinant proteoliposome (Homo sapiens, UniProt Q9ULW2); test: STD-NMR; type: binding; details: 230 nM protein, 0.3–1.5 µM ligand, D2O, 298 K
T1 sequence (Q9ULW2 21-581): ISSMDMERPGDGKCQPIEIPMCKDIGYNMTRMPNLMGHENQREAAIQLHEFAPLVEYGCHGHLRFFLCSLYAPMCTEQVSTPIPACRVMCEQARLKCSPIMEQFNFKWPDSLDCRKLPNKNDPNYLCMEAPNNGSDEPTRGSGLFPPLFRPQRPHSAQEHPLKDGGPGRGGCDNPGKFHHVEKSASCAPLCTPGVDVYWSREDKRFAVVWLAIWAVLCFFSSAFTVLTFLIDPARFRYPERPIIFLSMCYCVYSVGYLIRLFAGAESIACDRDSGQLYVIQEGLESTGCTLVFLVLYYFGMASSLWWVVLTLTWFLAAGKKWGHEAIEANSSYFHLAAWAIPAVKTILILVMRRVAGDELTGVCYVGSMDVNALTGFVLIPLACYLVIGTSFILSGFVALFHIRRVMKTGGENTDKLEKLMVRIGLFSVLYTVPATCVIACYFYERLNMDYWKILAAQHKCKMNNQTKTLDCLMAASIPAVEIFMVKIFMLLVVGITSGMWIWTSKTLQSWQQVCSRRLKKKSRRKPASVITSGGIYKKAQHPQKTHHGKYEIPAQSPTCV
Method in brief: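 STD-NMR at 600 MHz on a cryoprobe-equipped spectrometer, with the residual D2O peak (δH 4.70) as chemical shift reference. 1H spectral width 9600 Hz, 30° pulse angle, 2.5 s recycle delay, 8 scans.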

[8] = test system: phosphorylated LRP6; test: Western immunoblotting of Wnt signaling proteins in SUNE6-10B cells; type: cell-based; details: IC50 dose, 48 h
Method in brief: as §1

[9] = IC25 dose (rilpivirine 2 µM, doxazosin 7 µM, nicergoline 20 µM)
[10] = IC50 dose (rilpivirine 4 µM, doxazosin 14 µM, nicergoline 40 µM)
[11] = IC25 dose (doxazosin 7 µM, nicergoline 20 µM)

Row | SMILES | 50% inhibition cutoff at 100 µM [1] | colony formation [2, 9] | colony formation [2, 10] | colony formation [3, 11] | colony formation [3, 10] | expression of phosphorylated LRP6 [4] | expression of active β-catenin (non-phosphorylated β-catenin) [5] | expression level of active β-catenin [6] | STD signals (binding to FZD10) [7] | colony formation ([2]; 8 µM) | expression of phosphorylated LRP6 [8]
1 | CO[C@]12C[C@@H](COC(=O)c3cncc(Br)c3)CN(C)[C@@H]1Cc1cn(C)c3cccc2c13 [Nicergoline] | met the 50% inhibition cutoff at 100 µM | suppressed the colony formation | suppressed the colony formation | suppressed the colony formation | suppressed the colony formation | decreased | decreased | decreased | STD signals corresponding to H2 and H3 |  | 
2 | COc1cc2nc(N3CCN(C(=O)C4COc5ccccc5O4)CC3)nc(N)c2cc1OC (centres unmarked) [Doxazosin] | met the 50% inhibition cutoff at 100 µM | suppressed the colony formation | suppressed the colony formation | suppressed the colony formation | suppressed the colony formation | decreased | decreased |  | STD signals for H5 and H6 |  | 
3 | COc1cc2nc(N3CCN(C(=O)c4ccco4)CC3)nc(N)c2cc1OC [Prazosin] | met the 50% inhibition cutoff at 100 µM |  |  |  |  | decreased | decreased | decreased | STD signals from H2, H3,4, and H5,6 | inhibited colony formation | 
4 | Cc1cc(/C=C/C#N)cc(C)c1Nc1ccnc(Nc2ccc(C#N)cc2)n1 [Rilpivirine] | met the 50% inhibition cutoff at 100 µM | no impact | reduced the colony formation ability |  | reduced the colony formation ability | decreased | decreased | decreased | STD signals from H2 |  | reduced
